The text below walks through data of ChEMBL document CHEMBL1221381, “Heterocyclic compounds and aromatic diglycosides from Bretschneidera sinensis” (J Nat Prod, 2010).

Assay [1] has as its system HL-60. As to the kind of experiment: Cytotoxicity against human HL60 cells at 100 ug/ml after 72 hrs by MTT assay. The class given is functional. To be noted: HL-60, 72 h, read-out: GI. In a few lines: (§1)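 Test samples (>95% pure) were dissolved in DMSO and diluted with PBS to a 1000 µg mL-1 solution. This was serially diluted in PBS to 100–3.125 µg mL-1 solutions. Human cells were seeded at (4-6) × 10^4 cells/mL, and 10 µL/well of sample was added 24 h after seeding. Plates were incubated 72 h at 37 °C in humidified 5% CO2. Viability was read by MTT at 570 nm. Doxorubicin served as positive control.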
In general terms: Tetrazolium dyes change colour on reduction, which living cells bring about.

Assay [2] has as its system HCT-116. As to the kind of experiment: Cytotoxicity against human HCT116 cells at 100 ug/ml after 72 hrs by MTT assay. The class given is functional. As to conditions: HCT-116, 72 h, read-out: GI. In a few lines:
as §1

Assay [3] relates to NCI-H446. As to the kind of experiment: Cytotoxicity against human NCI-H446 cells after 72 hrs by MTT assay. The class given is functional, cell-based. To be noted: NCI-H446, 72 h. The method in brief:
as §1

For assay [4], the system named is HCT-116. As to the kind of experiment: Cytotoxicity against human HCT116 cells after 72 hrs by MTT assay. Format: functional, cell-based. To be noted: HCT-116, 72 h. In a few lines:
as §1

Assay [5] is described as follows: Cytotoxicity against human PC3M cells after 72 hrs by MTT assay. As to conditions: PC-3M. Format: functional, cell-based. The method in brief: as §1
Assay [6] is described as follows: Cytotoxicity against human PC3M cells at 100 ug/ml after 72 hrs by MTT assay. Format: functional. To be noted: PC-3M, read-out: GI. In a few lines: as §1
The test system of assay [7] is HL-60. As to the kind of experiment: Cytotoxicity against human HL60 cells after 72 hrs by MTT assay. The class given is functional, cell-based. As to conditions: HL-60, 72 h. In a few lines: as §1
The test system of assay [8] is NCI-H446. As to the kind of experiment: Cytotoxicity against human NCI-H446 cells at 100 ug/ml after 72 hrs by MTT assay. The class given is functional. As to conditions: NCI-H446, 72 h, read-out: GI. The method in brief: as §1

Values after ≈ are worked out from the molar mass of the structure shown.

One may read the IC50 as the concentration needed to halve the response being measured. High values mean weaker potency in that assay, low ones greater potency in that assay. As for `COc1cccc2c1C(=O)c1c(O)c3c(c(O)c1C2=O)C[C@@](O)(C(=O)CO)C[C@@H]3O[C@H]1C[C@H](N)[C@H](O)[C@H](C)O1` [DOXORUBICIN], the inhibition of growth at 100 µg/mL amounted to 94.7% in the assay on HL-60 [1], 93.1% in the assay on HCT-116 [2], 96.4% in assay [6] and 91.2% in the assay with NCI-H446 [8]. Also, the IC50 in the assay on NCI-H446 [3] was 0.0248 µg/mL (≈ 0.0456 µM); in the assay on HCT-116 [4], 0.286 µg/mL (≈ 0.526 µM); in assay [5], less than 0.001 µg/mL; in the assay on HL-60 [7] it was 0.457 µg/mL (≈ 0.841 µM).
On to `COc1ccc2c(=O)n(C)c(=S)sc2c1OC` [BRETSCHNEIDERAZINE B], for which the inhibition of growth at 100 µg/mL worked out at 8.04% with HL-60 [1], 0% with HCT-116 [2], 0% in assay [6] and 41.3% in the assay with NCI-H446 [8]. Also, the IC50 was 60.2 µg/mL (≈ 224 µM) in the assay on NCI-H446 [3], more than 100 µg/mL in the assay with HCT-116 [4], more than 100 µg/mL in assay [5] and more than 100 µg/mL in the assay with HL-60 [7].
For the compound `COc1cc2sc(=S)n(C)c(=O)c2cc1O` [BRETSCHNEIDERAZINE A], the inhibition of growth at 100 µg/mL with HL-60 [1] turned out to be 9.91%; in the assay on HCT-116 [2] it was 0%; in assay [6], 29.4%; in the assay with NCI-H446 [8] it was 53.9%. Also, the IC50 was 79.2 µg/mL (≈ 310 µM) with NCI-H446 [3], more than 100 µg/mL with HCT-116 [4], more than 100 µg/mL in assay [5] and more than 100 µg/mL with HL-60 [7].
`COc1cc(CO[C@@H]2O[C@H](CO[C@@H]3OC[C@](O)(CO)[C@H]3O)[C@@H](O)[C@H](O)[C@H]2O)ccc1O` [BRETSCHNEIDEROSIDE C]: the inhibition of growth at 100 µg/mL was 5.68% with HL-60 [1], 9.3% in the assay on HCT-116 [2], 6.35% in assay [6] and 40.7% in the assay with NCI-H446 [8]. Also, the IC50 (with NCI-H446 [3]; with HCT-116 [4]; in assay [5]; with HL-60 [7]) was more than 100 µg/mL in each case.
On to `O=Cc1ccc(O[C@@H]2O[C@H](CO[C@@H]3OC[C@](O)(CO)[C@H]3O)[C@@H](O)[C@H](O)[C@H]2O)c(O)c1` [BRETSCHNEIDEROSIDE B], for which the inhibition of growth at 100 µg/mL came out at 7.25% in the assay on HL-60 [1], 0% in the assay with HCT-116 [2], 0% in assay [6] and 38.4% in the assay with NCI-H446 [8]. Further, the IC50 (in the assay on NCI-H446 [3]; in the assay with HCT-116 [4]; in assay [5]; in the assay on HL-60 [7]) was more than 100 µg/mL in each case.
As to `COc1cc(C=O)ccc1O[C@@H]1O[C@H](CO[C@@H]2OC[C@](O)(CO)[C@H]2O)[C@@H](O)[C@H](O)[C@H]1O` [BRETSCHNEIDEROSIDE A], the inhibition of growth at 100 µg/mL with HL-60 [1] was 0.14%; with HCT-116 [2] it was 0%; in assay [6] it was 0%; in the assay on NCI-H446 [8] it was 29.7%. In addition, the IC50 (in the assay on NCI-H446 [3]; with HCT-116 [4]; in assay [5]; in the assay with HL-60 [7]) was more than 100 µg/mL each time.
